Data from ChEMBL document CHEMBL1121802, “Imine analogues of tricyclic antidepressants” (1981).

What was measured:
Assay type in all cases: functional
Mus musculus [1] = experiment: The effect on 24-hour mortality in mice following oral administration
Mus musculus [2] = experiment: The effect on ataxia in mice following oral administration
In short: (§1)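 Observed at 0.5, 2, 5 and 24 h for ataxia (abnormal gait/imprecise movement), pupil diameter (dissecting microscope, 20×, micrometer), excitement (spontaneous running/jumping) and electroshock protection (corneal electrodes at 2 and 5 h). ED50 by Thompson method.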

Mus musculus [3] = experiment: Antidepressant activity by determining the reversal of tetrabenazine-induced ptosis upon oral administration
In short: (§2)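 Mice given test drug orally; 30 min later challenged with tetrabenazine (methanesulfonate) 32 mg/kg ip in 0.05 M KCl pH 2.0. Scored 1 h after test drug for exploratory activity and ptosis; ptosis antagonism = lid closure <50% in both eyes exactly 2 s after placing mouse facing observer. ED50 calculated by Thompson method.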

Mus musculus [4] = experiment: Antidepressant activity by determining the decreased exploratory activity in mice upon oral administration; in short: as §2
Mus musculus [5] = experiment: The effect on electroshock protection in mice following oral administration; in short: as §1
Mus musculus [6] = experiment: The effect on excitement was measured in mice following oral administration; in short: as §1
Mus musculus [7] = experiment: Effect on pupil dilation was measured in mice upon oral administration; in short: as §1
Mus musculus [8] = experiment: Compound was tested for antidepressant activity by determining the reversal of tetrabenazine-induced ptosis upon oral administration; 3.0-73; in short: as §2
Mus musculus [9] = experiment: Compound was tested for antidepressant activity by determining the decreased exploratory activity in mice upon oral administration; 20-36; in short: as §2
Mus musculus [10] = experiment: Compound was tested for antidepressant activity by determining the reversal of tetrabenazine-induced ptosis upon oral administration; 5.8-15.6; in short: as §2
Mus musculus [11] = experiment: Compound was tested for antidepressant activity by determining the decreased exploratory activity in mice upon oral administration; in short: as §2
Mus musculus [12] = experiment: Compound was tested for antidepressant activity by determining the reversal of tetrabenazine-induced ptosis upon oral administration; 26-122; in short: as §2
Mus musculus [13] = experiment: Compound was tested for antidepressant activity by determining the decreased exploratory activity in mice upon oral administration; 39-238; in short: as §2
Mus musculus [14] = experiment: Compound was tested for antidepressant activity by determining the reversal of tetrabenazine-induced ptosis upon oral administration; 37-170; in short: as §2
Mus musculus [15] = experiment: Compound was tested for antidepressant activity by determining the reversal of tetrabenazine-induced ptosis upon oral administration; 10-57; in short: as §2
Mus musculus [16] = experiment: Compound was tested for antidepressant activity by determining the decreased exploratory activity in mice upon oral administration; 22-53; in short: as §2
Mus musculus [17] = experiment: Compound was tested for antidepressant activity by determining the decreased exploratory activity in mice upon oral administration; 2.6-28; in short: as §2
Mus musculus [18] = experiment: Compound was tested for antidepressant activity by determining the reversal of tetrabenazine-induced ptosis upon oral administration; 48-203; in short: as §2
Mus musculus [19] = experiment: Compound was tested for antidepressant activity by determining the reversal of tetrabenazine-induced ptosis upon oral administration; 11-29; in short: as §2
Mus musculus [20] = experiment: compound was tested for antidepressant activity by determining the decreased exploratory activity in mice upon oral administration; […]
In short: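 Mice got the test drug, then 30 min later tetrabenazine (as methanesulfonate) 32 mg/kg ip, dissolved in 0.20 mL of 0.05 M KCl at pH 2.0. One hour after test drug (30 min after tetrabenazine), animals were scored for exploratory activity and ptosis. Reversal of the tetrabenazine-induced decrease in exploration was the read-out.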

Mus musculus [21] = experiment: Compound was tested for antidepressant activity by determining the reversal of tetrabenazine-induced ptosis upon oral administration; 6-20; in short: as §2
Mus musculus [22] = experiment: Compound was tested for antidepressant activity by determining the decreased exploratory activity in mice upon oral administration; 8-58; in short: as §2
Mus musculus [23] = experiment: Compound was tested for antidepressant activity by determining the reversal of tetrabenazine-induced ptosis upon oral administration; 0.17-0.37; in short: as §2
Mus musculus [24] = experiment: Compound was tested for antidepressant activity by determining the decreased exploratory activity in mice upon oral administration; 0.4-1.1; in short: as §2

Compound | ED50 (Mus musculus [1]) [mg/kg] | ED50 (Mus musculus [2]) [mg/kg] | ED50 (Mus musculus [3]) [mg/kg] | ED50 (Mus musculus [4]) [mg/kg] | ED50 (Mus musculus [5]) [mg/kg] | ED50 (Mus musculus [6]) [mg/kg] | ED50 (Mus musculus [7]) [mg/kg] | also measured
CC(=O)N1Cc2ccccc2/C(=N\CCN(C)C)c2ccccc21 | > 324 | 100 | > 125 | > 125 | > 324 | > 324 | 200 | –
CN(C)CCCN=C(c1ccccc1)c1ccccc1 | 200 | 60 | > 125 | > 125 | > 324 | > 324 | > 324 | –
CN(C)CC/N=C1\c2ccccc2CSc2ccccc21 | 60 | 20 | – | – | > 324 | > 324 | 20 | ED50 (Mus musculus [8]): 47 mg/kg; ED50 (Mus musculus [9]): 27 mg/kg
CCN(CC)CCN=C1c2ccccc2CCc2ccccc21 | 60 | 20 | > 125 | 36 | 200 | > 324 | 36 | –
CN(C)CCCN=c1c2ccccc2ccc2ccccc12 | – | 20 | – | – | > 324 | 36 | 7 | ED50 (Mus musculus [10]): 9.5 mg/kg; ED50 (Mus musculus [11]): > 125 mg/kg
NCCCNC1c2ccccc2CCc2ccccc21 | 200 | 60 | > 125 | – | > 324 | > 324 | 60 | ED50 (Mus musculus [11]): > 125 mg/kg
CN(C)CCC/N=C1\c2ccccc2CN(C)c2ccccc21 | 20 | 200 | – | – | > 324 | > 324 | 100 | ED50 (Mus musculus [12]): 56 mg/kg; ED50 (Mus musculus [13]): 96 mg/kg
CN(C)CCN=C1c2ccccc2C(C)(C)c2ccccc21 | 200 | 36 | > 125 | > 125 | > 324 | > 324 | > 324 | –
c1ccc2c(c1)C(=NCCN1CCOCC1)c1ccccc1C1CC21 (stereo unspecified) | > 324 | 200 | – | > 125 | > 324 | > 324 | > 324 | ED50 (Mus musculus [14]): 79 mg/kg
c1ccc2c(c1)C(=NCCN1CCCC1)c1ccccc1C1CC21 (stereo unspecified) | 300 | 60 | > 125 | > 125 | 200 | > 324 | 7 | –
CN(C)CCCN=C1c2ccccc2CCc2ccccc21 | 36 | 60 | – | – | > 324 | > 324 | 20 | ED50 (Mus musculus [15]): 24 mg/kg; ED50 (Mus musculus [16]): 34 mg/kg
CN(C)CCN=C1c2ccccc2C2C(c3ccccc31)C2(Cl)Cl (stereo unspecified) | > 324 | 200 | > 125 | > 125 | > 324 | > 324 | > 324 | –
CN(C)CCCN=c1c2ccccc2oc2ccccc12 | 300 | 60 | > 125 | > 125 | > 324 | > 324 | > 324 | –
CNCCN=C1c2ccccc2CCc2ccccc21 | 200 | 36 | < 5 | – | > 324 | > 324 | 60 | ED50 (Mus musculus [17]): 8.5 mg/kg
CN(C)CCC/N=C1\c2ccccc2CS(=O)(=O)c2ccccc21 | 20 | 200 | > 125 | > 125 | > 324 | > 324 | 20 | –
CN(C)CCC/N=C1\c2ccccc2CSc2ccccc21 | 60 | 60 | > 81 | 81 | > 324 | > 324 | 60 | –
CN(C)CCC/N=C1\c2ccccc2COc2ccccc21 | 200 | 20 | – | > 125 | > 324 | > 324 | 20 | ED50 (Mus musculus [18]): 99 mg/kg
CN(C)CCN=C1c2ccccc2C2C(Cl)C2c2ccccc21 (stereo unspecified) | > 324 | 200 | > 125 | > 125 | > 324 | > 324 | 200 | –
NCCN=C1c2ccccc2CCc2ccccc21 | 200 | 100 | – | – | 200 | > 324 | 200 | ED50 (Mus musculus [19]): 18 mg/kg; ED50 (Mus musculus [20]): 56 mg/kg
CN(C)CCN=c1c2ccccc2sc2ccccc12 | 300 | 60 | – | – | > 324 | > 324 | 36 | ED50 (Mus musculus [21]): 11 mg/kg; ED50 (Mus musculus [22]): 22 mg/kg
CN(C)CCN=C(c1ccccc1)c1ccccc1 | > 324 | 36 | > 81 | > 81 | > 200 | > 324 | > 324 | –
CN(C)CCN=C1c2ccccc2C2CC2c2ccccc21 (stereo unspecified) | > 324 | 20 | – | – | > 324 | 60 | 20 | ED50 (Mus musculus [23]): 0.25 mg/kg; ED50 (Mus musculus [24]): 0.7 mg/kg
CCNCCN=C1c2ccccc2CCc2ccccc21 | 36 | 20 | > 125 | > 125 | 60 | > 324 | 20 | –
CN(C)CCNC1c2ccccc2CCc2ccccc21 | 200 | 20 | > 125 | – | 60 | > 324 | 20 | ED50 (Mus musculus [11]): > 125 mg/kg
CN(C)CCC=C1c2ccccc2COc2ccccc21 [DOXEPIN] | 232 | 23 | 5.9 | – | 62 | > 324 | 56 | ED50 (Mus musculus [11]): 27 mg/kg
CN(C)CCCN1c2ccccc2CCc2ccccc21 [IMIPRAMINE] | 305 | 62 | 0.9 | – | 209 | > 324 | 198 | ED50 (Mus musculus [11]): 2.2 mg/kg
